Source: ChEMBL document CHEMBL1140307, “Design and synthesis of alpha-aryloxyphenylacetic acid derivatives: a novel class of PPARalpha/gamma dual agonists with potent antihyperglycemic and lipid modulating activity” (J Med Chem, 2005)

Columns and labels:
[1] = target: T1, Peroxisome proliferator-activated receptor alpha (Homo sapiens, UniProt Q07869); experiment: In vitro binding affinity for human PPAR alpha
T1 sequence (Q07869 whole entry): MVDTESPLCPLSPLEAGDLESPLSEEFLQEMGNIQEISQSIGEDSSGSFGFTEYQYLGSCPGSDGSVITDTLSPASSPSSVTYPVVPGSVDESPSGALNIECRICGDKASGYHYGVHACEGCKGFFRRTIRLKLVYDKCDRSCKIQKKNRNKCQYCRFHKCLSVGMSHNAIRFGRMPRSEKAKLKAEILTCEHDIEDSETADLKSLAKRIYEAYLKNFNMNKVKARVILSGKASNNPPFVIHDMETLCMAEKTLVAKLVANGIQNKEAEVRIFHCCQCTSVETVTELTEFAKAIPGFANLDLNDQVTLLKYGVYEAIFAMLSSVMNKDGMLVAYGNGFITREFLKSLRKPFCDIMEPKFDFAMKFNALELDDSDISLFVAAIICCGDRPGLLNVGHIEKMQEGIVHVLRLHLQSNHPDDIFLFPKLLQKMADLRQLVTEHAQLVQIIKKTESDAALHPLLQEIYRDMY

[2] = target: T2, Peroxisome proliferator-activated receptor gamma (Homo sapiens, UniProt P37231); experiment: In vitro binding affinity for human PPAR gamma
T2 sequence (P37231 whole entry): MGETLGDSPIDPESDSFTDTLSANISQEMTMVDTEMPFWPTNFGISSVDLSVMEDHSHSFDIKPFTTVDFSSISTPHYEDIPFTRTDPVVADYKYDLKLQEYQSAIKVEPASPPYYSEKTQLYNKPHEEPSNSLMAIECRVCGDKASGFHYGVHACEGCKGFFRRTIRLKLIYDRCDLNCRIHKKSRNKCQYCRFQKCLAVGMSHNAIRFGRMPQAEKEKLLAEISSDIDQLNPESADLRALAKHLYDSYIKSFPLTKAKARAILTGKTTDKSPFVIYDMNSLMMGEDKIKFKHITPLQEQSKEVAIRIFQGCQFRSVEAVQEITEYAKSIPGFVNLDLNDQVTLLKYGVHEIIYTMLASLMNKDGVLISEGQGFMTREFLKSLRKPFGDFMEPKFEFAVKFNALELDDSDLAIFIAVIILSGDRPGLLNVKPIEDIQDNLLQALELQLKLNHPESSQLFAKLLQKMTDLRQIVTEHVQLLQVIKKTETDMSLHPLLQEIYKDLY

[3] = target: T2, Peroxisome proliferator-activated receptor gamma; experiment: Agonist response against human PPAR gamma in transactivation assay; format: functional
Rattus norvegicus [4] = experiment: Effect (150 mg/kg) on PPAR gamma- mediated effects measured as change in heart weight in rats; format: functional
Outline: (§1)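 Male Sprague-Dawley rats (about 200 g, n = 6) were fed rodent chow and gavaged once daily for 2 weeks with compound in 0.5% methylcellulose. Body weight was recorded on days 1, 4, 6, 8, 11 and 14. Rats were euthanized with CO2 24 h after the last dose, and BAT, heart and liver were weighed. Blood was taken by heart puncture for hematocrit. Results are mean ± SD versus vehicle.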

Rattus norvegicus [5] = experiment: Effect (150 mg/kg) on PPAR gamma- mediated effects measured as change in hematocrit weight in rats; format: functional; outline: as §1
Rattus norvegicus [6] = experiment: Effect (150 mg/kg) on PPAR gamma- mediated effects measured as change in brown adipose tissue weight in rats; format: functional; outline: as §1
Rattus norvegicus [7] = experiment: Effect (150 mg/kg) on PPAR gamma- mediated effects measured as change in liver weight in rats; format: functional; outline: as §1
Rattus norvegicus [8] = experiment: Effect (150 mg/kg) on PPAR gamma- mediated effects measured as change in body weight in rats; format: functional; outline: as §1
[9] = target: T1, Peroxisome proliferator-activated receptor alpha; experiment: Agonist response against human PPAR alpha in transactivation assay

| SMILES | IC50 [1] | IC50 [2] | EC50 [3] | EC50 [9] | other results |
| --- | --- | --- | --- | --- | --- |
| CCCc1cc2c(=O)n(C3CCCCC3)oc2c(CCC)c1O[C@H](C(=O)O)c1ccc(C(C)C)cc1 | > 15000 nM | 440 nM |  |  |  |
| CN(CCOc1ccc(CC2SC(=O)NC2=O)cc1)c1ccccn1 (stereo not given) [ROSIGLITAZONE] |  |  |  |  | Heart weight (Rattus norvegicus [4]): 1.46 g; Hematocrit (Rattus norvegicus [5]): 41.3%; BAT (Rattus norvegicus [6]): 1.03 g; Liver weight (Rattus norvegicus [7]): 16.6 g; Body weight (Rattus norvegicus [8]): 322 g |
| CCCc1cc2c(oc(=O)n2CC2CC2)c(CCC)c1O[C@H](C(=O)O)c1ccc(C(C)C)cc1 | 130 nM | 120 nM | 330 nM |  |  |
| CCCc1cc(C(=O)CC)cc(CCC)c1OC(C(=O)O)c1ccccc1 (stereo not given) | 51 nM | 2760 nM |  | 100 nM |  |
| CCCc1cc(C(=O)CC)cc(CCC)c1O[C@@H](C(=O)O)c1ccc(C(C)C)cc1 | 3900 nM | 2980 nM |  |  |  |
| CCCc1cc(C(=O)CC)cc(CCC)c1O[C@H](C(=O)O)c1ccc(CC)cc1 | 64 nM | 210 nM | 480 nM | 76 nM |  |
| CCCc1cc(C(=O)CC)cc(C)c1OC(C(=O)O)c1ccc(C(C)C)cc1 (stereo not given) | 160 nM | 260 nM | 197 nM | 160 nM |  |
| CCCc1cc(C(=O)C(C)(C)C)cc(CCC)c1OC(C(=O)O)c1ccccc1 (stereo not given) | 130 nM | 2700 nM |  | 160 nM |  |
| CCCc1cc(C(=O)CC)cc(CCC)c1O[C@H](C(=O)O)c1ccc(C(F)(F)F)cc1 | 89 nM | 210 nM |  | 250 nM |  |
| CCCc1cc(C(=O)CC)cc(CCC)c1CC(C(=O)O)c1ccc(C(C)C)cc1 (stereo not given) | > 15000 nM | > 50000 nM |  |  |  |
| CCCc1cc(C(=O)C(C)C)cc(CCC)c1OC(C(=O)O)c1ccccc1 (stereo not given) | 160 nM | 3160 nM |  | 250 nM |  |

Further lines, with some results ahead:

| IC50 [1] | IC50 [2] | EC50 [3] | EC50 [9] | SMILES | other results |
| --- | --- | --- | --- | --- | --- |
| 790 nM | 260 nM | 370 nM |  | CCCc1cc2c(=O)n(C(C)C)oc2c(CCC)c1O[C@H](C(=O)O)c1ccc(CC(C)C)cc1 |  |
| 230 nM | 160 nM | 430 nM | 270 nM | CCCc1cc2c(=O)n(C(C)C)oc2c(CCC)c1O[C@H](C(=O)O)c1ccc(C(C)C)cc1 |  |
| 100 nM | 110 nM | 140 nM | 310 nM | CCCc1cc2c(oc(=O)n2CC(F)(F)F)c(CCC)c1O[C@H](C(=O)O)c1ccc(C(C)C)cc1 |  |
| 550 nM | 1790 nM |  |  | CCCc1cc2c(oc(=O)n2C(C)C)c(CCC)c1O[C@H](C(=O)O)c1ccccc1 |  |
| 150 nM | 87 nM | 120 nM |  | CCCc1cc2c(oc(=O)n2CCC)c(CCC)c1O[C@H](C(=O)O)c1ccc(C(C)C)cc1 |  |
